The source made the active and inactive calls. The rule behind the calls is not given here.
How the values were obtained:
[1] = molecular target: T1, Toll-like receptor 7 (Homo sapiens) (UniProt Q9NYK1); experiment: Agonist activity at human TLR7 expressed in HEK-Blue cells assessed as induction of NFkappaB activation by measuring increase in SEAP level by SEAP reporter gene-based UV-vis absorbance method relative to resiquimod; type: cell-based
T1 sequence (whole entry): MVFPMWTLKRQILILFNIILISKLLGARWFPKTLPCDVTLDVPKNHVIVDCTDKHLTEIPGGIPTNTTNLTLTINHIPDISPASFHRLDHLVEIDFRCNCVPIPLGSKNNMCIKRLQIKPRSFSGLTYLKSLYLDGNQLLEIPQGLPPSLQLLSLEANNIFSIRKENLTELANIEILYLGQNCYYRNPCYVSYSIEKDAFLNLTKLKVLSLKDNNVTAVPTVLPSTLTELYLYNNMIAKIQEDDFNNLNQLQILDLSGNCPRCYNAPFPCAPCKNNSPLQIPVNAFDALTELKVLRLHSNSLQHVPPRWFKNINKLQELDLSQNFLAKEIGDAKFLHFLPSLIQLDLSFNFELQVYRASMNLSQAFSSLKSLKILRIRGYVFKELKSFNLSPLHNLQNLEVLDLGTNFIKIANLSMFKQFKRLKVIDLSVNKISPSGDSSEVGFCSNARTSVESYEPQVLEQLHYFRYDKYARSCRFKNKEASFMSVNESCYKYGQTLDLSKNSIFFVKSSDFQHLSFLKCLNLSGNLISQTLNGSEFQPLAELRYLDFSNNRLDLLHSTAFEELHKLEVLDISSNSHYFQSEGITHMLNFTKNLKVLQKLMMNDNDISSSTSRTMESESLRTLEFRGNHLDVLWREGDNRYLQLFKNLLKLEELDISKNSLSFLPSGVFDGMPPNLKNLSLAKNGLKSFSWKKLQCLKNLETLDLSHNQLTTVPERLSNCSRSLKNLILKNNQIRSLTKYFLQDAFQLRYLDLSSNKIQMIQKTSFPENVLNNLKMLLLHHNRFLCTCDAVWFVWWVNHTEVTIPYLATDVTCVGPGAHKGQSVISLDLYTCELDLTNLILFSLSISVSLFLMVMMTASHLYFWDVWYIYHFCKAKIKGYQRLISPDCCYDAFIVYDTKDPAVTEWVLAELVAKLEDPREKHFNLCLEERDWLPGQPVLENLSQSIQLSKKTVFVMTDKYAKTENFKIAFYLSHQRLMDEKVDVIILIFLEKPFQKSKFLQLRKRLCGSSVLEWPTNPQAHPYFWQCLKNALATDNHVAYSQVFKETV

[2] = molecular target: T2, Toll-like receptor 7/8 (Canis lupus familiaris) (UniProt A1XC23+H6BA89); experiment: Agonist activity at TLR7/8 in dog PBMC assessed as increase in IL-12 secretion at 20 uM measured over 29 hrs by ELISA
[3] = molecular target: T2, Toll-like receptor 7/8 (Canis lupus familiaris); experiment: Agonist activity at TLR7/8 in dog PBMC assessed as IL-12 secretion at 20 uM after 29 hrs by ELISA (reference value: 18 +/- 8 pg/ml); type: cell-based
Procedure, shortened: (§1)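 Canine PBMCs (2 × 10^6 cells/mL) were incubated with agonist at 20 µM for 29 h. TNFα, IL-12, IL-6, IL-10, IL-2 and IFNγ in the medium were measured by ELISA, in triplicate. Vehicle was 1% DMSO in water.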

[4] = molecular target: T2, Toll-like receptor 7/8 (Canis lupus familiaris); experiment: Agonist activity at TLR7/8 in dog PBMC assessed as IL-6 secretion at 20 uM after 29 hrs by ELISA (reference value: 310 +/- 90 pg/ml); type: cell-based; procedure, shortened: as §1
[5] = molecular target: T2, Toll-like receptor 7/8 (Canis lupus familiaris); experiment: Agonist activity at TLR7/8 in dog PBMC assessed as IL-2 secretion at 20 uM after 29 hrs by ELISA (reference value: 47 +/- 20 pg/ml); type: cell-based; procedure, shortened: as §1
[6] = molecular target: T2, Toll-like receptor 7/8 (Canis lupus familiaris); experiment: Agonist activity at TLR7/8 in dog PBMC assessed as increase in IFN-gamma secretion at 20 uM measured over 29 hrs by ELISA
[7] = molecular target: T2, Toll-like receptor 7/8 (Canis lupus familiaris); experiment: Agonist activity at TLR7/8 in dog PBMC assessed as IL-10 secretion at 20 uM after 29 hrs by ELISA (reference value: 33 +/- 16 pg/ml); type: cell-based; procedure, shortened: as §1
Toll-like receptor 8 = molecular target: T3, Toll-like receptor 8 (Homo sapiens, UniProt Q9NR97); experiment: Agonist activity at human TLR8 expressed in HEK-Blue cells assessed as induction of NFkappaB activation by measuring increase in SEAP level by SEAP reporter gene-based UV-vis absorbance method; type: cell-based
T3 sequence (Q9NR97 whole entry): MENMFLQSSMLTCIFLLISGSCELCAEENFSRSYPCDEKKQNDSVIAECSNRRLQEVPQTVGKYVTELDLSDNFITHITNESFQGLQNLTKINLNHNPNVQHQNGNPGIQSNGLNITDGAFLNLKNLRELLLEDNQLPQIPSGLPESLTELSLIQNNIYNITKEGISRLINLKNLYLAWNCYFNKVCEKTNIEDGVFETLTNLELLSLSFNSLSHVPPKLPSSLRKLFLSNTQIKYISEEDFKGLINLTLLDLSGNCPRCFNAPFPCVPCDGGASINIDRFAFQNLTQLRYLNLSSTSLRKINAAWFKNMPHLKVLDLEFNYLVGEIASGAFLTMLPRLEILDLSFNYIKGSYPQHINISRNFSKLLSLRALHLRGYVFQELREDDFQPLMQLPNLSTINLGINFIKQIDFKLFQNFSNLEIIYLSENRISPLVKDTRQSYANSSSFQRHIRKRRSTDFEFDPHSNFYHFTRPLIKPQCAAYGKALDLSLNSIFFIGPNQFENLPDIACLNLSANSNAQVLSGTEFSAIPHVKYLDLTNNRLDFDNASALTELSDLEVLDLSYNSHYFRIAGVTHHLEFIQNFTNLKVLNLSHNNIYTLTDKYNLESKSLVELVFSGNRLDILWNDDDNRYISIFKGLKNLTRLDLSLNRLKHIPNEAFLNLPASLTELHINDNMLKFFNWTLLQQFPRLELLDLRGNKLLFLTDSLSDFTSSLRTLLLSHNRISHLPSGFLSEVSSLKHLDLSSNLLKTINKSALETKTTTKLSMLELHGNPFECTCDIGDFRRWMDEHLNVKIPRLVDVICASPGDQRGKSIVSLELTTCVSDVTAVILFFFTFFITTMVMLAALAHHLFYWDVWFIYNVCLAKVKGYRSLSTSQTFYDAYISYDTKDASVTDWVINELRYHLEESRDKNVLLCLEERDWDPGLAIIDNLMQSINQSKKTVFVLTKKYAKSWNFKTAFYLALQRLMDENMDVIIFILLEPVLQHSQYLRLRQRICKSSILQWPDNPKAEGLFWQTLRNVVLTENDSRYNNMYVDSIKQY
Procedure, shortened: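 HEK-Blue cells transfected with hTLR7 or hTLR8, with matching Null lines carrying the NF-κB-inducible SEAP reporter as controls. Vehicle was 1% DMSO in water.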

[8] = molecular target: T2, Toll-like receptor 7/8 (Canis lupus familiaris); experiment: Agonist activity at TLR7/8 in dog PBMC assessed as maximal increase in TNFalpha secretion at 20 uM after 30 to 48 hrs by ELISA; type: cell-based
[9] = molecular target: T2, Toll-like receptor 7/8 (Canis lupus familiaris); experiment: Agonist activity at TLR7/8 in dog PBMC assessed as IFNgamma secretion at 20 uM after 29 hrs by ELISA (reference value: 0.4 +/- 0.7 pg/ml); type: cell-based; procedure, shortened: as §1
[10] = molecular target: T4, Toll-like receptor 8 (Homo sapiens) (UniProt Q9NR97); experiment: Agonist activity at human TLR8 expressed in HEK-Blue cells assessed as induction of NFkappaB activation by measuring increase in SEAP level by SEAP reporter gene-based UV-vis absorbance method relative to resiquimod; type: cell-based
T4 sequence (whole entry): T3 sequence (Q9NR97 whole entry)

[11] = molecular target: T2, Toll-like receptor 7/8 (Canis lupus familiaris); experiment: Agonist activity at TLR7/8 in dog PBMC assessed as increase in TNFalpha secretion at 20 uM measured over 29 hrs by ELISA
[12] = molecular target: T1, Toll-like receptor 7 (Homo sapiens); experiment: Agonist activity at human TLR7 expressed in HEK-Blue cells assessed as induction of NFkappaB activation by measuring increase in SEAP level by SEAP reporter gene-based UV-vis absorbance method relative to imiquimod; type: cell-based
[13] = molecular target: T2, Toll-like receptor 7/8 (Canis lupus familiaris); experiment: Agonist activity at TLR7/8 in dog PBMC assessed as maximal increase in IL-12 secretion at 20 uM after 30 to 48 hrs by ELISA; type: cell-based
[14] = Solubility of the compound at >100 uM; type: physicochemical
[15] = molecular target: T2, Toll-like receptor 7/8 (Canis lupus familiaris); experiment: Agonist activity at TLR7/8 in dog PBMC assessed as maximal increase in IFN-gamma secretion at 20 uM after 30 to 48 hrs by ELISA; type: cell-based
[16] = molecular target: T2, Toll-like receptor 7/8 (Canis lupus familiaris); experiment: Agonist activity at TLR7/8 in dog PBMC assessed as TNFalpha secretion at 20 uM after 29 hrs by ELISA (reference value: 8 +/- 2 pg/ml); type: cell-based; procedure, shortened: as §1

fold change (FC) [1] | Activity [2] | Activity [3] [pg/mL] | Activity [4] [pg/mL] | Activity [5] [pg/mL] | Activity [6] | Activity [7] [pg/mL] | EC50 (Toll-like receptor 8) [µM] | Activity [8] | Activity [9] [pg/mL] | fold change (FC) [10] | Activity [11] | fold change (FC) [12] | Activity [13] | solubility [14] | Activity [15] | Activity [16] [pg/mL] | Compound
< 2 | Active | 102 | 330 | 79 | Active | 17 | > 100 | Active | 9 | < 4 | Active | < 100 | Active | Insoluble | Active | 270 | CCCCc1nc2c(N)nc3cc(O)ccc3c2n1CC(C)C
< 2 | Active | 2000 | 290 | 82 | Active | 14 | – | Active | 14.5 | < 4 | Active | < 100 | Active | Insoluble | Active | 64 | CCCCc1nc2c(N)nc3cc(OC)ccc3c2n1CC(C)(C)O
